Compounds with a hit are over-represented: about 3.4% of the library has one in this group of screens.
DTT redox prof: compounds producing H2O2 with reducing agent – biochemical, NIH compound library profiling, artefact control for MLSCN library redox annotation, primary screen; DTT-dependent redox cycling H2O2, phenol red/HRP absorbance; 100% = 100 µM peroxide control, 0% = buffer; activation, % at 10 µM; hit rate 0.03% among 200,000;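 active means activation of at least 50% relative to the plate's high and low controls in the primary single-dose screen; inactive means activation below 50%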;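 further: compound incubated with DTT at 0.8 mM final as the reducing agent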
ROMK mod: human ROMK K+ channel modulation, primary screen; P48048; Tet-inducible ROMK, thallium flux fluorescence; actives lie on both sides; B-score at 10 µM; hit rate 2% among 130,000; AID 1918;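 active means signal ratio slope over the read window, or its plate-corrected B-score, at least 3 SD from the plate mean, either direction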;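 further: B-score of the F/F0 ratio slope over 7 to 12 s after thallium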
Target sequence (P48048 whole entry, looked up): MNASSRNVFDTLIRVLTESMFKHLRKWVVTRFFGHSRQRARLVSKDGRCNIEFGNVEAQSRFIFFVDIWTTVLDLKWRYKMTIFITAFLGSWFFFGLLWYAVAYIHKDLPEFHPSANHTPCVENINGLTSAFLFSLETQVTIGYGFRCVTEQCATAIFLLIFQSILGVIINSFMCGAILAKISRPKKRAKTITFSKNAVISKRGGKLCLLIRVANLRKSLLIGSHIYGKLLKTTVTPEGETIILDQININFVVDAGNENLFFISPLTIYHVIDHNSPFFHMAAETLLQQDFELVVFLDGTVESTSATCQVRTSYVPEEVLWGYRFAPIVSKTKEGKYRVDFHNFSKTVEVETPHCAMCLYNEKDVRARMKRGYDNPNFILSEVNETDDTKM
PKD1 kinase inh: inhibitors of human PKD1 kinase | Q15139 | PKD1 kinase fluorescence polarization assay | inhibition, % (concentration not given with the values) | hit rate 0.056% among 200,000; in the data active means inhibition above about 50%
p97 ATPase inh: human p97 ATPase inhibition; inhibition, % at 8 µM; recombinant p97 ATPase, Kinase-Glo ATP luminescence, 3 h; hit rate 0.42% among 220,000; in the data active means inhibition above about 15%
KCC2 mod: KCC2 (human) Cl- transport modulation; Q9H2X9; KCC2 cells, thallium flux FluoZin-2 fluorescence; B-score of Tl+ flux slope (higher = more flux/activation; lower = inhibition) at 10 µM; hit rate 2.2% among 190,000;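 active means thallium flux slope and its plate-corrected score both differing from the plate sample mean at a set confidence after two filtering rounds, in either direction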;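 further: slope of fluorescence scaled to starting intensity during 10 to 20 s after thallium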
MDM2 E3 inh: blocks human Mdm2 ubiquitin ligase activity; hit rate 0.11% among 210,000; signal enhancement, % at 5 µM; AID 1230; Q00987; cell-based MDM2 ubiquitination luciferase reporter, 2 h; 0 = plate control, 100 = twice control, blank-subtracted;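 active means signal enhancement of 30% or more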;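 further: luminescence tracks abundance of the self-degrading MDM2-luciferase fusion protein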
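Material: stable MDM2–luciferase fusion reporter cells / Quantity: 2000 cells/well / Dosing: single 5 µM compound dose, 0.2% final DMSO / Buffer or medium: DMEM / Schedule: 4 h cell settling then 2 h compound exposure, 37 °C / Detection: luminescence with SteadyLite reagent, 15 min at room temperature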
KCC2 sec1: confirmation of human KCC2 transport modulators. shares compounds with KCC2 mod. HEK293-KCC2, thallium flux, FluoZin2 fluorescence; active compounds read high. normalised thallium flux (F/F0 slope) at 10 µM. hit rate 15% among 3,700;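 active means thallium flux slope above the same plate's solvent-only control mean plus 3 SD; inconclusive means the two replicate wells disagree; inactive means no significant difference from solvent-only control wells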
KCC2 bumet counter: thallium flux despite bumetanide block in KCC2 cells, secondary assay 3; shares compounds with KCC2 mod; normalized thallium flux at 10 µM; HEK293-KCC2 + bumetanide/ouabain, thallium flux FluoZin2; active compounds read high; hit rate 49% among 3,700;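 active means thallium entry rate above the same plate's blocked-transporter control wells by more than 3 SD; inconclusive means the two repeat wells disagree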;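 further: raw slope of fluorescence over initial fluorescence between 10 and 20 s after thallium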
KCC2 sec2: KCC2 (human) modulation, second secondary assay; shares compounds with KCC2 mod; HEK293-KCC2, thallium flux FluoZin2 fluorescence; actives lie on both sides; F/F0 rise rate, 10–20 s post-thallium; normalized thallium flux at 10 µM; hit rate 23% among 3,700;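 active means thallium flux slope more than 3 SD above or below the plate's solvent-only control mean, mostly below; inconclusive means the two repeat wells disagreed; inactive means no significant shift from solvent-only controls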
HEK counter1: counter-screen for KCC2 modulators: effect in parental HEK293 cells; thallium flux FluoZin2, ouabain; baseline-ratio fluorescence slope, 10–20 s after thallium; shares compounds with KCC2 mod; hit rate 46% among 3,700; thallium flux rate (normalised fluorescence) at 10 µM; AID 1716;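 active means thallium flux rate significantly above the same plate's solvent-only control wells, beyond their mean plus 3 SD; inconclusive means the two replicate wells gave conflicting results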
KCC2 ouabain: confirmation of human KCC2 modulators with ouabain. shares compounds with KCC2 mod. HEK293-KCC2, thallium flux FluoZin2 fluorescence; bidirectional: low = inhibitor, high = activator. raw Tl+ flux slope (below DMSO = inhibition, above = activation) at 10 µM. hit rate 48% among 3,700. AID 1717;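 active means thallium flux slope beyond 3 SD from same-plate DMSO control mean in most replicates, usually higher, sometimes lower; inconclusive means repeat tests gave conflicting results; inactive means no significant difference from controls in most replicates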;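 further: slope of initial-normalized fluorescence between seconds 10 and 20 after thallium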
HEK counter2: acts in parental HEK cells, second KCC2 counter-screen; hit rate 33% among 3,700; shares compounds with KCC2 mod; HEK293 parental, thallium flux FluoZin-2 fluorescence slope; thallium flux slope at 10 µM;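 active means thallium flux slope above the same plate's solvent-control mean plus 3 SD in both duplicate wells; inconclusive means duplicate wells that disagreed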;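 further: run without ouabain in cells lacking the KCC2 cotransporter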
Each line names hits and unclear results; the compound was inactive in the other large screens (follow-up assays come after a bar, where shown).

Cc1cc(C)n(C(=O)CCN2C(=O)c3ccccc3C2=O)n1	none (no result: KCC2 mod)
Cc1ccc2c(Cl)cc(Cl)c(OCC(=O)NC3CCS(=O)(=O)C3)c2n1 (stereo not given)	KCC2 mod 10.5 (no result: ROMK mod) | KCC2 sec1 inactive | KCC2 bumet counter 0.019 | KCC2 sec2 inactive | HEK counter1 0.0158 | KCC2 ouabain 0.0223 | HEK counter2 0.0155
O=C(N/N=C/c1cccnc1)c1cccs1	KCC2 mod -3.7 (no result: DTT redox prof, PKD1 kinase inh) | KCC2 sec1 inactive | KCC2 bumet counter inactive | KCC2 sec2 inactive | HEK counter1 inactive | KCC2 ouabain inactive | HEK counter2 inactive
CNC(=S)N/N=C/c1ccc(-c2cc([N+](=O)[O-])ccc2Cl)o1	none
O=C(CCOc1ccccc1)Nc1cccc([N+](=O)[O-])c1	none
Cc1c(C(=O)O)cccc1-c1ccc(C=O)o1	none
C[C@@H](C(=O)NCc1ccccn1)[C@@H]1C[C@@]1(C)[C@@H](NC(=O)OCc1ccccc1)c1ccccc1	none (no result: MDM2 E3 inh)
CC1(C)Cc2nc(-c3ccccc3)n3cnnc3c2CO1	none
CCOC(=O)CNC(=O)CSc1nc2sc(C)c(C)c2c(=O)n1C	none (no result: KCC2 mod) | KCC2 sec1 inactive | KCC2 bumet counter 0.019 | KCC2 sec2 inactive | HEK counter1 0.017 | KCC2 ouabain 0.027 | HEK counter2 0.021
NC(=O)COC(=O)/C=C/c1cccc(Br)c1	KCC2 mod -7.7 | KCC2 sec1 inactive | KCC2 bumet counter inactive | KCC2 sec2 inactive | HEK counter1 inactive | KCC2 ouabain inactive | HEK counter2 inactive
O=C(N/N=C1\CCCc2ccccc21)c1cccc([N+](=O)[O-])c1	KCC2 mod 4.4 | KCC2 sec1 inconclusive | KCC2 bumet counter 0.023 | KCC2 sec2 inactive | HEK counter1 0.012 | KCC2 ouabain inactive | HEK counter2 0.012
CCc1ccc(C2NC(c3ccc(CC)cc3)C([N+](=O)[O-])C(C)(C)C2[N+](=O)[O-])cc1 (stereo not given)	none (no result: ROMK mod)
COc1ccc(N2Cc3ccccc3C2)cc1Cl	none (no result: ROMK mod)
O=C(NC(=S)Nc1ccc(Br)cn1)c1cccs1	KCC2 mod 7.7 | KCC2 sec1 inactive | KCC2 bumet counter 0.024 | KCC2 sec2 inactive | HEK counter1 0.017 | KCC2 ouabain 0.033 | HEK counter2 0.018
COc1ccc(C(=O)NC(=S)NNC(=O)c2cnccn2)cc1	none (no result: MDM2 E3 inh)
COc1cc2[nH]c(=S)n(C3CCCC3)c(=O)c2cc1OC	KCC2 mod 24 | KCC2 sec1 inconclusive | KCC2 bumet counter 0.043 | KCC2 sec2 inactive | HEK counter1 0.017 | KCC2 ouabain 0.038 | HEK counter2 0.01
O=C(CCc1ccccc1)NNC(=O)c1ccc(F)cc1	none
CC1=CC(C)(C)N(C(=O)C(C)N2C(=O)c3ccccc3C2=O)c2ccc(C)cc21 (stereo not given)	none
Cc1ccc(Cn2nnc3c(=O)[nH]c(C4CCN(S(=O)(=O)c5ccc(F)cc5)CC4)nc32)cc1	KCC2 mod -3 (no result: ROMK mod) | KCC2 sec1 inactive | KCC2 bumet counter inactive | KCC2 sec2 0.025 | HEK counter1 inactive | KCC2 ouabain inactive | HEK counter2 inactive
CSc1cccc(NC(=O)C2CCN(S(=O)(=O)c3ccc(F)cc3)CC2)c1	none (no result: ROMK mod, KCC2 mod) | KCC2 sec1 inactive | KCC2 bumet counter inactive | KCC2 sec2 inactive | HEK counter1 inactive | KCC2 ouabain inconclusive | HEK counter2 inactive
N#Cc1nc(Cc2cccc3ccccc23)oc1NCCN1CCOCC1	KCC2 mod -4.5 | KCC2 sec1 inactive | KCC2 bumet counter inactive | KCC2 sec2 0.023 | HEK counter1 inactive | KCC2 ouabain inconclusive | HEK counter2 inactive
O=C(COc1cccc2ccccc12)NNC(=O)c1cnccn1	none
NS(=O)(=O)c1ccc(CCn2c(=S)[nH]c3ccc(F)cc3c2=O)cc1	KCC2 mod 3.1 | KCC2 sec1 inconclusive | KCC2 bumet counter inactive | KCC2 sec2 inactive | HEK counter1 0.0093 | KCC2 ouabain inactive | HEK counter2 0.011
CCCCN(C)CCCNC(=O)C1CC(=O)N(Cc2ccc(OC)cc2)C1 (stereo not given)	none (no result: KCC2 mod) | KCC2 sec1 inactive | KCC2 bumet counter inactive | KCC2 sec2 inactive | HEK counter1 inactive | KCC2 ouabain inactive | HEK counter2 inactive
CC(C)CC(C(=O)NC1CCCC1)N(Cc1ccc2c(c1)OCO2)C(=O)c1snc(C(N)=O)c1N (stereo not given)	none
O=C(c1ccccc1)c1ccc(C(=O)N2CCN(c3ccc(F)cc3)CC2)o1	none (no result: ROMK mod)
N=C1/C(=C\c2ccc(OCc3ccccc3)cc2)C(=O)N=C2SC(N3CCCC3)=NN12	none (no result: ROMK mod)
COc1ccc(/C=N/NC(=O)c2cc(C34CC5CC(CC(C5)C3)C4)[nH]n2)cc1OC	none (no result: ROMK mod)
N#Cc1nc(Cc2cccc3ccccc23)oc1N1CCOCC1	KCC2 mod -6 (no result: ROMK mod) | KCC2 sec1 inactive | KCC2 bumet counter inactive | KCC2 sec2 0.022 | HEK counter1 inactive | KCC2 ouabain 0.012 | HEK counter2 inactive
NS(=O)(=O)c1ccc(Nc2nc(-c3ccc(F)cc3)cs2)cc1	none (no result: ROMK mod)
Cc1cccc(C(=O)Nc2nnc(-c3cccnc3)o2)c1	KCC2 mod 4.65 | KCC2 sec1 inactive | KCC2 bumet counter 0.00934 | KCC2 sec2 inactive | HEK counter1 0.00991 | KCC2 ouabain inactive | HEK counter2 inconclusive
COc1cccc(C2CC(C(F)(F)F)n3ncc(C(=O)Nc4c(C)n(C)n(-c5ccccc5)c4=O)c3N2)c1 (stereo not given)	none (no result: ROMK mod)
CCc1c(C)sc(NC(=O)c2cc(C)no2)c1C#N	none (no result: ROMK mod)
Cc1cccc(NC(=O)NCC(c2cccnc2)N2CCOCC2)c1 (stereo not given)	none (no result: KCC2 mod) | KCC2 sec1 inactive | KCC2 bumet counter inactive | KCC2 sec2 inactive | HEK counter1 inactive | KCC2 ouabain inactive | HEK counter2 inactive
